# Source: PubChem BioAssay
# APJ ag: agonists of human apelin receptor APJ, primary screen, CHO-K1 cells, PathHunter beta-arrestin, luminescence; 330,000 tested, 0.11% active; activation, % at 20 µM; P35414; 0% DMSO wells, 100% apelin;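 active means activation more than six SD over the plate average, tested at 20 µM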;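 further: 0% = DMSO alone and 100% = apelin-13 at 10 nM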
#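 Assay system: engineered CHO-K1 APJ arrestin reporter cells; Amount: 1000 CHO-K1 reporter cells seeded per well; Dosing: one dose, 20 µM compound, 1% DMSO; Times: compound stimulation 90 min at 25 °C, detection 60 min; Measured by: luminescent beta-gal fragment complementation, chemiluminescent substrate; Read-out: APJ–arrestin association signal; Controls: DMSO vs Apelin-13 10 nM.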
# CCR6 antagonist: CCR6 receptor antagonists, primary screen, cell-based, CHO-K1, luminescence, beta-arrestin, uHTS; CHO-K1 CCR6 PathHunter beta-arrestin, CCL20-stimulated; AID 493098, 2011; 340,000 tested, 0.49% active; inhibition, % at 20 µM;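 active means compounds whose inhibition of the agonist-driven luminescence signal at 20 µM reaches about 50%, limit read from the data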;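 further: cells stimulated with CCL20 at 14 nM final; plate controls were DMSO with CCL20 for no effect and DMSO without agonist for full effect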
# CXCR6 inh: CXCR6 receptor inhibitors, primary screen, cell-based, beta-arrestin, luminescence, CHO-K1 PathHunter, 1536-well | inhibition, % at 20 µM | 360,000 tested, 0.36% active | AID 602244, 2012 | C-X-C chemokine receptor type 6 (Homo sapiens), O00574; in the data active means inhibition above about 34%, passing the limit was not always enough;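 further: antagonist mode with CXCL16 agonist at 10 nM final; 0% = 10 nM CXCL16 with DMSO and 100% = unstimulated wells without agonist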
# Target sequence (O00574 whole entry, looked up): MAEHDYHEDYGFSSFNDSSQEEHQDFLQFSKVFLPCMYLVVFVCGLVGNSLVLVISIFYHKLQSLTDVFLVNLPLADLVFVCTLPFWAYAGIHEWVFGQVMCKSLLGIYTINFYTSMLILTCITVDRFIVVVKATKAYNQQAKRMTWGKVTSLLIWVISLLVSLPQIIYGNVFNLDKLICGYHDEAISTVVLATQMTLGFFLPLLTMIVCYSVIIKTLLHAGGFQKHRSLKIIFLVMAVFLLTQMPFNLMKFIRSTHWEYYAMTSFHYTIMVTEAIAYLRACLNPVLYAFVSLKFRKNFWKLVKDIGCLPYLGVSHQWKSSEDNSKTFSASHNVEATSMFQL
# APJ antag: antagonists of human apelin receptor APJ, primary screen, CHO-K1 cells, beta-arrestin complementation, luminescence; inhibition, % at 20 µM; 330,000 tested, 0.32% active;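 active means inhibition above about 40% at 20 µM, limit read from the data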;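 further: cells challenged with 10 nM apelin-13 agonist together with compound; plate controls were apelin-13 plus DMSO wells for no effect and DMSO wells lacking apelin-13 for full effect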
# m5-HT2A agonist: mouse Htr2a agonists via beta-arrestin recruitment, primary screen, cell-based, luminescence | 5-hydroxytryptamine receptor 2A (Mus musculus), P35363 | CHO-K1 mHTR2A beta-arrestin complementation; percent of 30 µM serotonin response | activation, % at 7.6 µM | 360,000 tested, 0.66% active;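 active means activation above a run cutoff, the mean activation of all tested compounds plus 3 SD, cut at about 14% in these data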;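 further: 0% = plate median of compound wells and 100% = 30 µM serotonin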
# EBI2 block: EBI2 receptor antagonists, beta-arrestin recruitment, primary screen, cell-based, luminescence, 7a,25-OHC stimulation, uHTS; G-protein coupled receptor 183 (Homo sapiens), P32249; 7a,25-OHC stimulated; inhibition, % at 5 µM; 360,000 tested, 0.81% active; in the data active means inhibition above about 38%;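 further: enzyme fragment complementation signal reports receptor beta-arrestin coupling in cells; 0% = agonist plus DMSO wells and 100% = wells without agonist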
# OPRM1 ag: OPRM1 agonists via beta-arrestin recruitment, confirmation, counter-screen for mouse HTR2A agonist project, cell-based, luminescence, single concentration. shares compounds with m5-HT2A agonist. U2OS OPRM1 beta-arrestin PathHunter; DMSO 0%, DAMGO 9.3 µM 100%. activation, % at 9.3 µM. 2,300 tested, 5.3% active;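 active means mean activation above the mean of DMSO-only wells plus 3 SD, cut at about 0.5% in these data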
# HTR2A ag conf: mouse HTR2A agonists, beta-arrestin recruitment, confirmation, cell-based, luminescence, CHO-K1 PathHunter, triplicate | shares compounds with m5-HT2A agonist | 2,300 tested, 19% active | activation, % at 7.6 µM | DMSO 0%, 30 µM serotonin 100%;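 active means mean activation across triplicates above the hit threshold derived in the original primary screen, cut at about 15% in these data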
# EBI2 conf: EBI2 antagonist hit retest, beta-arrestin, confirmation, cell-based, single concentration, luminescence, 7a,25-OHC stimulation; shares compounds with EBI2 block; 7a,25-OHC antagonism; inhibition, % at 5 µM; 2,400 tested, 29% active; AID 651997, 2013;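 active means inhibition of at least 50%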
# EBI2 ag: EBI2 agonist activity of antagonist hits, confirmation, counter-screen for EBI2 antagonist project, cell-based, single concentration, agonist mode, luminescence | shares compounds with EBI2 block | EBI2-expressing cells, 60 min; 0% vehicle, 100% 7α,25-dihydroxycholesterol control | activation, % at 5 µM | 2,400 tested, under 10 active | AID 652000, 2013;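 active means activation of at least 50%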
# bGal counter: E. coli beta-galactosidase enzyme inhibition, confirmation, counter-screen for EBI2 antagonist project, biochemical, luminescence, single concentration; shares compounds with EBI2 block; purified beta-galactosidase, luminescent Galacton Star, 15 min; AID 652176, 2013; 2,400 tested, 1% active; inhibition, % at 5 µM;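 active means replicate-average signal at least 3 plate SD below neutral wells, shown as high inhibition, flagging enzyme-inhibiting false positives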;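 further: 0% = DMSO wells with enzyme and 100% = wells lacking enzyme; higher means stronger loss of beta-gal luminescence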
# Starred values were filed as active, the others as inactive; . = no result given. Hits are enriched below; roughly 2.1% of the tested compounds scored in any of these assays.
SMILES,APJ ag,CCR6 antagonist,CXCR6 inh,APJ antag,m5-HT2A agonist,EBI2 block,OPRM1 ag,HTR2A ag conf,EBI2 conf,EBI2 ag,bGal counter
CN(Cc1c(F)cccc1Cl)C(=O)c1cc2ccccc2o1,-3,6,-2,6,1,13,.,.,.,.,.
CCOC(=O)C1CCCN(C2=NC(=O)/C(=C/c3ccc(O)c(OCC)c3)S2)C1 (configuration not stated),-2,13,12,16,-4,2,.,.,.,.,.
COc1ccccc1N1CC(C(=O)Nc2ccc(S(=O)(=O)N3CCCC3)cc2)CC1=O (configuration not stated),-1,-3,-2,3,-3,-8,.,.,.,.,.
CC(=O)Nc1ccc(Nc2nc(C)c([N+](=O)[O-])c(N(C)c3ccccc3)n2)cc1,-1,16,6,5,25*,-8,0,-5,.,.,.
O=C(COC(=O)c1cccs1)NCC1CCCCC1,0,10,-9,-8,2,-11,.,.,.,.,.
Cc1ccc(P(=O)(CO)c2ccc(C)cc2)cc1,-4,-5,-4,15,15*,-4,-1,-5,.,.,.
COc1ccc(-c2cc(=O)c3ccc(O)cc3o2)cc1OC,.,.,-2,.,-3,3,.,.,.,.,.
CCOc1ccc(C(=O)N2CCC(C(=O)c3ccc4c(c3)OCCO4)CC2)cc1,0,-1,0,-14,3,81*,.,.,56*,1,1
CCOC(=O)[C@H]1[C@H]2COc3ccc(C)cc3[C@@H]2N2C(=O)CN(Cc3ccco3)C(=O)[C@@]12C,-2,0,3,1,15*,-14,-1,-1,.,.,.
Cc1ccc(S(=O)(=O)N(C)C)cc1NC(=O)CCNC(=O)c1ccco1,-3,-6,-9,4,9,-1,.,.,.,.,.
Cc1cc(Cl)ccc1OCC(=O)OCC(=O)NC1CCCC1,-2,10,1,-14,16*,7,0.5*,2,.,.,.
COc1ccc(N=C2C(=Nc3ccc(OC)cc3)N(c3ccc(OC)cc3)C(=S)N2c2ccccc2)cc1,-4,2,0,17,16*,64*,-1,-3,19,1,4
COc1cc(/C=C(\C#N)C(N)=O)ccc1OS(=O)(=O)c1ccc(C)cc1,-3,17,4,-22,-1,52*,.,.,56*,1,-7
O=C(Nc1ccc(Cl)cc1F)c1ccc2c(c1)C(=O)N(Cc1ccncc1)C2=O,0,-6,-14,3,19*,51*,0,-6,29,2,5
COC(=O)[C@H]1C[C@@]2(O)CN(S(=O)(=O)c3ccc(C)cc3)C[C@@]2(OC(=O)NCc2ccccc2F)C[C@H]1C(=O)OC,.,.,-3,.,19*,-1,0,-2,.,.,.
O=C1NC(=O)C(Cc2cccc(Oc3ccccc3)c2)S1 (configuration not stated),-3,-6,-2,10,15*,-8,-1,0,.,.,.
O=S(=O)(c1ccccc1)C(Br)S(=O)(=O)c1ccccc1,.,.,-3,.,-3,-2,.,.,.,.,.
Cc1cc(NC(=O)c2ccccc2F)n(-c2nc3ccccc3[nH]2)n1,-2,24,11,33,1,-1,.,.,.,.,.
Cc1c(-n2c(O)c(C3=c4ccccc4=NC3=O)sc2=O)c(=O)n(-c2ccccc2)n1C,-2,-1,-5,-37,6,-7,.,.,.,.,.
CN(C)CCCNCC(=O)c1c(-c2ccccc2)n(C)c2ccccc12,.,19,-3,.,-9,-3,.,.,.,.,.
COc1ccc(CNC(=O)CN(C(=O)CCC(=O)Nc2ccccn2)c2ccc(C)cc2)cc1,-5,-3,1,15,30*,10,-1,-5,.,.,.
CCOc1ccc(NC(=S)N2c3ccccc3CC2C)cc1 (configuration not stated),0,-7,-17,-10,16*,66*,0,-1,-5,0,5
C=CCn1c(SCC(=O)NNC(=O)Nc2cccc(Cl)c2)nnc1-c1ccccc1,-2,15,7,4,6,61*,.,.,11,-1,-10
O=C(Nc1ccccc1OC(F)F)c1ccc(S(=O)(=O)N2CCCC2)cc1,1,0,5,4,0,3,.,.,.,.,.
N#CC1c2ccccc2C=CN1C(=O)c1ccccc1 (configuration not stated),-6,16,0,11,2,-2,.,.,.,.,.
NC(=O)[C@@H]1CC2(CC(c3cccc(NC(=O)COc4ccc(Cl)cc4)c3)=NO2)CN1C(=O)COc1ccc(Cl)cc1 (some centres not stated),16,1,8,-5,0,53*,.,.,24,-1,-18
O=C1CN(C(=O)c2c(F)cccc2F)C(c2ccc(F)cc2)c2cc(F)ccc2N1 (configuration not stated),-2,-1,-2,7,2,-5,.,.,.,.,.
